Source: ChEMBL document CHEMBL4033800, “Further Developments of the Phenyl-Pyrrolyl Pentane Series of Nonsteroidal Vitamin D Receptor Modulators as Anticancer Agents” (J Med Chem, 2018)
pIC50: −log10 of the molar value. The source made the active and inactive calls. The rule behind the calls is not given here.

How the values were obtained:
[1] = test system: L02; experiment: Antiproliferative activity against human L02 cells after 48 hrs by MTT assay; format: cell-based; conditions: L02, 48 h
[2] = test system: HepG2; experiment: Antiproliferative activity against human HepG2 cells after 48 hrs by MTT assay; format: functional, cell-based; conditions: HepG2, 48 h
[3] = test system: MCF7; experiment: Antiproliferative activity against human MCF7 cells after 48 hrs by MTT assay; format: functional, cell-based; conditions: MCF7, 48 h
[4] = test system: PC-3; experiment: Antiproliferative activity against human PC3 cells after 48 hrs by MTT assay; format: functional, cell-based; conditions: PC-3, 48 h
[5] = test system: Caco-2; experiment: Antiproliferative activity against human Caco2 cells after 48 hrs by MTT assay; format: functional, cell-based; conditions: Caco-2, 48 h
[6] = test system: MCF7; experiment: Induction of apoptosis in human MCF7 cells assessed as late apoptotic cells at 1 uM after 24 hrs by Annexin V-FITC/propidium iodide-staining based flow cytometry (reference value: 0.062%); format: functional
[7] = test system: MCF7; experiment: Induction of cell cycle arrest in human MCF7 cells assessed as accumulation at G2/M phase at 1 uM after 24 hrs by propidium iodide-staining based flow cytometry (reference value: 12.41%); format: functional
[8] = test system: MCF7; experiment: Induction of cell cycle arrest in human MCF7 cells assessed as accumulation at G0/G1 phase at 1 uM after 24 hrs by propidium iodide-staining based flow cytometry (reference value: 56.03%); format: functional
[9] = test system: MCF7; experiment: Induction of apoptosis in human MCF7 cells assessed as early apoptotic cells at 1 uM after 24 hrs by Annexin V-FITC/propidium iodide-staining based flow cytometry (reference value: 1.74%); format: functional
[10] = test system: MCF7; experiment: Induction of cell cycle arrest in human MCF7 cells assessed as accumulation at S phase at 1 uM after 24 hrs by propidium iodide-staining based flow cytometry (reference value: 31.55%); format: functional
[11] = test system: MCF7; experiment: Induction of apoptosis in human MCF7 cells assessed as viable cells at 1 uM after 24 hrs by Annexin V-FITC/propidium iodide-staining based flow cytometry (reference value: 98.2%); format: functional; conditions: MCF7, 24 h, read-out: Activity
[12] = test system: MCF7; experiment: Induction of apoptosis in human MCF7 cells assessed as necrotic cells at 1 uM after 24 hrs by Annexin V-FITC/propidium iodide-staining based flow cytometry (reference value: 0.031%); format: functional
[13] = target: T1, Vitamin D3 receptor (Homo sapiens) (UniProt P11473); experiment: Transactivation of human GAL4-fused VRD expressed in HEK293 cells co-transfected with human RXRalpha/VDRE after 24 hrs by dual luciferase reporter gene assay; format: cell-based
T1 sequence (whole entry): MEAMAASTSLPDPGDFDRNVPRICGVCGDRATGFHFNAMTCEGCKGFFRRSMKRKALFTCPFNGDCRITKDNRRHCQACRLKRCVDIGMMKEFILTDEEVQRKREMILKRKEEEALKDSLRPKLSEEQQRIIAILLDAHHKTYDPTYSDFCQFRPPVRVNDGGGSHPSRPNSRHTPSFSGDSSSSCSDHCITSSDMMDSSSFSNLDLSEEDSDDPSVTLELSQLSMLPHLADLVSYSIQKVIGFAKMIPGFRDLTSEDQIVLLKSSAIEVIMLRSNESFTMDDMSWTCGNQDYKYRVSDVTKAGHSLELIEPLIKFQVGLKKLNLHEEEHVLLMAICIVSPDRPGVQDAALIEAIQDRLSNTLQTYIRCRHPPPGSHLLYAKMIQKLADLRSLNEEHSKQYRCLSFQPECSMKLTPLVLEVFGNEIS

[14] = test system: HepG2; experiment: Induction of cell cycle arrest in human HepG2 cells at 1 uM after 24 hrs by propidium iodide-staining based flow cytometry; format: functional
[15] = test system: Mus musculus; experiment: Hypercalcemic effect in ICR mouse at 0.5 to 5 mg/kg/day, ip administered for 7 days measured on day 8 post-dose by MTB-based assay relative to control; format: ADME, organism-based; conditions: in vivo, 168 h
Procedure, shortened: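 Mice were dosed i.p. over a 7-day period and serum calcium was then measured. Each dose level was compared with a vehicle-treated control group (saline cited as the comparator). Data are mean ± SEM, n = 6 per group. Significance versus vehicle was reported at p < 0.05, 0.01 and 0.001.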

[16] = target: T2, Vitamin D3 receptor (Homo sapiens, UniProt P11473); experiment: Displacement of fluormone VDR red from human full length VDR after 4 hrs by fluorescence polarization assay
T2 sequence (P11473 whole entry): T1 sequence (whole entry)

Compound	pIC50 [1]	pIC50 [2]	pIC50 [3]	pIC50 [4]	pIC50 [5]	Activity [6] [%]	Activity [7] [%]	Activity [8] [%]	Activity [9] [%]	Activity [10] [%]	viability at 1 µM [11] [%]	Activity [12] [%]	Activity [13]	Activity [14]	Activity [15]	pIC50 [16]
CCn1c(C(=O)NCCN)ccc1C(CC)(CC)c1ccc(OCCC(O)(CC)CC)c(C)c1	5.53	5.80	6.17	5.62	5.76	–	–	–	–	–	–	–	–	–	–	–
CCn1c(C(=O)NCCN(C)C)ccc1C(CC)(CC)c1ccc(OCCC(O)(CC)CC)c(C)c1	6.00	6.62	6.37	6.06	5.94	–	–	–	–	–	–	–	–	–	–	–
C#CC(C)OC(=O)c1ccc(C(CC)(CC)c2ccc(OCCC(O)(CC)CC)c(C)c2)n1CC (stereo not drawn)	< 4.30	< 4.30	< 4.30	4.83	< 4.30	–	–	–	–	–	–	–	–	–	–	–
CCC(C)C(NC(=O)c1ccc(C(CC)(CC)c2ccc(OCCC(O)(CC)CC)c(C)c2)n1CC)C(=O)O (stereo not drawn)	5.00	5.58	4.95	4.86	4.70	–	–	–	–	–	–	–	–	–	–	–
Cc1cc(C2(c3ccc(OCC(=O)C(C)(C)C)c(C)c3)CCCCC2)ccc1OCC(=O)C(C)(C)C	–	–	–	–	–	2.53	11.41	59.74	8.2	28.85	88.9	0.33	–	–	–	–
CCn1c(C(=O)N(CCC#N)CCC#N)ccc1C(CC)(CC)c1ccc(OCCC(O)(CC)CC)c(C)c1	4.42	4.33	< 4.30	< 4.30	< 4.30	–	–	–	–	–	–	–	–	–	–	–
CCn1c(C(=O)NC(C)CO)ccc1C(CC)(CC)c1ccc(OCCC(O)(CC)CC)c(C)c1 (stereo not drawn)	5.32	4.37	4.90	5.10	< 4.30	–	–	–	–	–	–	–	–	–	–	–
CCn1c(C(=O)Oc2ccc(CC(=O)OC)cc2)ccc1C(CC)(CC)c1ccc(OCCC(O)(CC)CC)c(C)c1	< 4.30	< 4.30	< 4.30	< 4.30	< 4.30	–	–	–	–	–	–	–	–	–	–	–
CCn1c(C(=O)Nc2ccc(OC(F)(F)F)cc2)ccc1C(CC)(CC)c1ccc(OCCC(O)(CC)CC)c(C)c1	< 4.30	< 4.30	< 4.30	< 4.30	< 4.30	–	–	–	–	–	–	–	–	–	–	–
CCn1c(C(=O)N(C)CC(=O)O)ccc1C(CC)(CC)c1ccc(OCCC(O)(CC)CC)c(C)c1	5.67	5.24	7.10	5.65	5.56	3.66	10.57	61.76	8.42	27.68	87.8	0.17	Dose-dependent effect	Active	Non-Toxic	6.06
C#CCCOC(=O)c1ccc(C(CC)(CC)c2ccc(OCCC(O)(CC)CC)c(C)c2)n1CC	< 4.30	< 4.30	< 4.30	< 4.30	< 4.30	–	–	–	–	–	–	–	–	–	–	–
CCn1c(C(=O)NCCCN(C)C)ccc1C(CC)(CC)c1ccc(OCCC(O)(CC)CC)c(C)c1	5.62	6.96	5.47	5.67	6.31	–	–	–	–	–	–	–	–	–	–	–
